The values that follow come from PubChem BioAssay.

Calls of active or inactive are those of the source.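 How the source made its calls, unless noted: active means fluorescence slope after compound addition differing from the mean of all tested samples at 99.7% confidence, mostly higher but some lower; inactive means the rest.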

A short description of experiment [1]: inhibitors of TNFa-induced NFkB p65 translocation, primary screen, imaging, HUVEC, MLSMR starter and 10KST1 sets (AID 438;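 active means inhibition above 20% together with a positive visual image hit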;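 further: compound added about 3h40 before a 20 min TNFalpha stimulation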;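 on inhibition: signal is the nuclear over cytoplasmic p65 intensity ratio per well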). The following applies: HUVEC TNFa-induced p65 nuclear translocation; cell count: measured here: nuclei count (cytotoxicity indicator), at 2.08 µM; inhibition: at 2 µM, stronger effect = higher value, 0% TNFa-plus-vehicle, 100% no-TNFa wells.
Experiment [2] in a line: endothelial E-selectin expression blockers – imaging, HUVEC, immunofluorescence, MLSMR starter and 10KST1 sets, primary screen (AID 487;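 active means visually confirmed hit in the image check and inhibition above 20%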;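 on inhibition: signal is fraction of cell area covered by stained E-selectin grains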;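 on nuclei count: 100% = median nuclei count of all wells on the same plate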). The following applies: HUVEC TNFalpha-induced E-selectin immunofluorescence imaging, at 2 µM; inhibition: stronger effect = higher value; nuclei count: measured here: cell number, toxicity.
The nature of experiment [3]: Primary imaging screen for DUSP6 inhibitors that restore phospho-Erk in transfected HeLa cells, chemical complementation (AID 609;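 active means compounds giving at least 50% inhibition in the cell-based MKP-3 phosphatase rescue imaging test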;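 on inhibition: phospho-Erk level distribution per well compared with pooled transfected vehicle control wells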). The conditions noted are these: HeLa MKP-3 transfected, phospho-Erk imaging KS statistic, at 10 µM, cells stimulated with TPA for 15 min.
The target in experiment [4] is Dual specificity protein phosphatase 6 (Homo sapiens) (UniProt Q16828). Described as above. The conditions noted are these: HeLa MKP-3 transfected, phospho-Erk imaging KS statistic; at 10 µM; stronger effect = higher value; cells stimulated with TPA for 15 min.
Chain of Dual specificity protein phosphatase 6 (Homo sapiens) (Q16828 whole entry, looked up): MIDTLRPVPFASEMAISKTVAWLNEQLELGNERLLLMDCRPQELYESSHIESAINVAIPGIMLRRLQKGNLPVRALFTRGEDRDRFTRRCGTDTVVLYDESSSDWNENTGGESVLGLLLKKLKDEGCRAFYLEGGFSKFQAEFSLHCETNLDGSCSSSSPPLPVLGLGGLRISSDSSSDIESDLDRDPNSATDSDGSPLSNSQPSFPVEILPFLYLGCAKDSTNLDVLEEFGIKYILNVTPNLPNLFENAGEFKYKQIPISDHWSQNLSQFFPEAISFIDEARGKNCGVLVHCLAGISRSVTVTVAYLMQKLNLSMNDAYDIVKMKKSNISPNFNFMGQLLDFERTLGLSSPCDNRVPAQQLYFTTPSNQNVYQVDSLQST
The target of experiment [5] is Voltage-gated potassium channel subunit beta-2 (Rattus norvegicus) (UniProt P62483). The experiment is described as follows: inhibitors of rat Kvbeta2 reductase activity – biochemical, NADPH fluorescence, primary screen (AID 622;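 active means fluorescence slope higher than the sample average by over 3 SD, cut at about -0.22 in these data, passing the limit was not always enough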;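 further: slope of raw intensity against log time taken from 70 to 1610 s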). The following applies: recombinant KvBeta, 4-cyanobenzaldehyde reduction, at 10 µM, stronger effect = higher value.
Chain of Voltage-gated potassium channel subunit beta-2 (Rattus norvegicus) (P62483 whole entry, looked up): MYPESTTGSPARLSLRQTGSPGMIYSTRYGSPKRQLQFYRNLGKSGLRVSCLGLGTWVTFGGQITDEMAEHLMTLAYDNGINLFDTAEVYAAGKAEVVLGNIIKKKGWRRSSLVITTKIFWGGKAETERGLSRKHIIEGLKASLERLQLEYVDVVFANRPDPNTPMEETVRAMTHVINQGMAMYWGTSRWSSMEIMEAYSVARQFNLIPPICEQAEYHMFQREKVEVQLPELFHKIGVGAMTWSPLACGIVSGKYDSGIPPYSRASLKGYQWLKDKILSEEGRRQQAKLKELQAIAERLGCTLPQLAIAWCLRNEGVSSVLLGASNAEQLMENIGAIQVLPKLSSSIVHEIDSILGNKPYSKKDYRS
Experiment [6] has the same target. The experiment is described as follows: enhancers of rat Kvbeta2 NADPH turnover – biochemical, NADPH fluorescence, primary screen (AID 623;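 active means NADPH fluorescence slope more negative than the mean of all samples by about 3 SD, 99.7% confidence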;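 further: fluorescence intensity change per second fitted from 20 to 320 s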). The following applies: Recombinant KvBeta, NADPH fluorescence decrease slope, 10 min; at 10 µM; stronger effect = lower value.
Experiment [7] deals with Muscarinic acetylcholine receptor M4 (Homo sapiens) (UniProt P08173). Put plainly: M4-linked GIRK flux change, two-sided – cell-based, HEK293 M4/GIRK, thallium flux, BTC-AM, M4 allosteric agonist project, primary screen (AID 625).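 Further: thallium influx through GIRK channels coupled to M4 in HEK293 cells with BTC-AM dye.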 The following applies: at 10 µM, actives lie on both sides. In a few lines: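 Assay system: HEK293 cells with M4 receptor and GIRK channels / Controls: carbachol and DMSO controls / Schedule: 1 h dye loading, 2 min kinetic read / Technique: kinetic fluorescence with BTC-AM dye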
Chain of Muscarinic acetylcholine receptor M4 (Homo sapiens) (P08173 whole entry, looked up): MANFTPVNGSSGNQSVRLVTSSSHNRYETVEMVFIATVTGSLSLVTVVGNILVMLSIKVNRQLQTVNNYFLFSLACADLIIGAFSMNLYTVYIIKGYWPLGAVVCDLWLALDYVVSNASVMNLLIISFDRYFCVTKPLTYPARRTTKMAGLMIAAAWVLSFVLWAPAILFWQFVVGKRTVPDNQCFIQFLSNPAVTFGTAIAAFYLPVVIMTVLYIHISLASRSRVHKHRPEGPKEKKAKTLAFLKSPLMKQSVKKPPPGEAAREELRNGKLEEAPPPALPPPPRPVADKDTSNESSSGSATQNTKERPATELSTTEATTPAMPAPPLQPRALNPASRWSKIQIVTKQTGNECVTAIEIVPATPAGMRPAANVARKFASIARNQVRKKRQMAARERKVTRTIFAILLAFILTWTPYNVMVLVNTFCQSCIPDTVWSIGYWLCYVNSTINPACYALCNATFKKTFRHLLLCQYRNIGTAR

Experiment [8] in a line: inhibitors of larval lipid processing in zebrafish, primary screen, whole organism, PED6 fluorescence, gall bladder and intestine (AID 686;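 active means a full or partial loss of lipid-probe fluorescence in the fish gall bladder, intestine or both, judged by eye; inactive means no fluorescence loss, or compound toxic to the fish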;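 further: signal comes from phospholipase A2 cleavage of quenched PED6 carried via bile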). The following applies: Zebrafish larvae PED6 lipid processing, fluorescence scoring; screened at 20 µM (by protocol). In a few lines: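 Doses: 20 µM single dose. Test system: live zebrafish larvae aged 5-7 days, whole organism. Quantity: five larvae per well. Measured by: By-eye fluorescence microscopy. Reagent: ingested quenched lipid PED6 at 100 nM. Read-out: visual per-well fluorescence inhibition score. Times: overnight exposure of larvae to compound plus PED6.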

A short description of experiment [9]: loss of swimming-algae plug formation – whole organism, Chlamydomonas reinhardtii, WT vs cilia-less mutant, absorbance, 96-well, primary screen (AID 463189;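 active means inhibition at or above 50% relative to wild type and mutant plate controls; inactive means inhibition below 50%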;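 further: 0% = wild type cc124 cells in DMSO and 100% = ciliumless bld1 mutant cells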). The following applies: Chlamydomonas reinhardtii gravitaxis, OD600 absorbance, 2 days; at 10 µM; stronger effect = higher value.
Where [10] appears, read: measured here: cell density z-score.
[11] abbreviates: measured here: nuclear c-Myc green intensity z-score.
Where [12] appears, read: measured here: nuclear pErk red intensity z-score, stronger effect = higher value.

The inhibition is the drop in the measured response relative to a control, in per cent. With `Cc1cc(C)n(CC2CC(=O)N(c3cc(Cl)cc(Cl)c3)C2=O)n1` (stereo unspecified), the cell count in experiment [1] was 656. Moreover, the inhibition was 50.4% (active) in experiment [1], -80.7% (inactive) in [2], -9.53% (inactive) in experiment [4] and 10.7% (inactive) in experiment [9]. This molecule also showed a nuclei count in experiment [2] of 103%. Further, the z-score is -0.905 in experiment [3] (setting [10]), 0.888 in experiment [3] (setting [11]) and -1.76 in [3] (setting [12]). The fluorescence slope is -0.548 (inactive) in [5] and 0.00628 (inactive) in [7]. The NADPH fluorescence slope in experiment [6] is -7.9e-05 (inactive). In experiment [8], the outcome was inactive.
Consider `CC1(C)Cc2c(C#N)c(N3CCOCC3)nc(Cc3ccccc3)c2CO1`, for which the cell count in experiment [1] is 582. The inhibition is -0.5% (inactive) in [1], -122% (inactive) in [2], -3.95% (inactive) in [4] and 17.6% (inactive) in experiment [9]. Also, the nuclei count in [2] was found to be 132%. For the same molecule, the z-score in [3] (setting [10]) is -0.332; in experiment [3] (setting [11]) it was -0.948; in experiment [3] (setting [12]) it was -0.693. Besides, the fluorescence slope in experiment [5] is -0.445 (inactive); in [7] it was 0.00448 (inactive). In [6], the NADPH fluorescence slope is -5.6e-05 (inactive). Further, in experiment [8], the molecule was classed as inactive.
`CN=C(c1ccco1)n1c(=S)nc(-c2ccco2)n(C)c1=S`: the cell count in [1] amounted to 339. Also, the inhibition was -5.2% (inactive) in experiment [1], -204% (inactive) in [2], -2.59% (inactive) in [4] and 28.5% (inactive) in [9]. The molecule further registered a nuclei count in experiment [2] of 126%. In addition, the z-score in [3] (setting [10]) was 0.329; in [3] (setting [11]) it was -0.895; in [3] (setting [12]) it was -0.461. Moreover, the fluorescence slope in experiment [5] is -0.522 (inactive); in experiment [7] it was 0.00396 (inactive). Also, the NADPH fluorescence slope in experiment [6] is -0.000102 (inactive). Also, the result in experiment [8] was inactive.
As to `CC(C)c1nc2n[nH]c(N)c2c2c1CCCC2`, in experiment [1], the cell count was 576. Besides, the inhibition in experiment [1] is 2.1% (inactive); in experiment [2] it was -38.2% (inactive); in experiment [4] it was 7.21% (inactive); in [9], -2.96% (inactive). The nuclei count in [2] turned out to be 148%. For the same molecule, the z-score is -0.386 in experiment [3] (setting [10]), 1.02 in experiment [3] (setting [11]) and -1.27 in experiment [3] (setting [12]). Besides, the fluorescence slope in experiment [5] was -0.465 (inactive); in [7], 0.00509 (inactive). Also, the NADPH fluorescence slope in experiment [6] is -8.5e-05 (inactive). Further, the molecule was classed as inactive in experiment [8].
Turning to `CC(=O)C1=C(O)C(=O)N(c2ccc(S(N)(=O)=O)cc2)C1c1ccccc1F` (stereo unspecified), the cell count in [1] was 382. Besides, the inhibition was -5.4% (inactive) in experiment [1], 14.5% (inactive) in experiment [2], 11.9% (inactive) in experiment [4] and -4.73% (inactive) in [9]. The same molecule registered a nuclei count in experiment [2] of 138%. Further, the z-score in [3] (setting [10]) is -0.839; in [3] (setting [11]) it was -1.6; in [3] (setting [12]), 0.715. Moreover, the figures for the fluorescence slope in experiment [5] and in experiment [7] were -0.476 (inactive) and 0.00408 (inactive), respectively. Further, the NADPH fluorescence slope in [6] is -0.000111 (inactive). The outcome in experiment [8] was inactive.
Turning to `CCOC(=O)CC(=O)CSc1nnc2sc3ccccc3n12`, in experiment [1], the cell count is 493. For the same molecule, the inhibition was -14.5% (inactive) in experiment [1], 27.3% (inactive) in experiment [2], 3.97% (inactive) in [4] and 6.97% (inactive) in [9]. In addition, the nuclei count in experiment [2] came out at 174%. Also, the z-score in experiment [3] (setting [10]) was 0.311; in experiment [3] (setting [11]) it was 0.752; in [3] (setting [12]), -0.0836. Besides, the figures for the fluorescence slope in [5] and in experiment [7] were -0.427 (inactive) and 0.0062 (inactive), respectively. Also, the NADPH fluorescence slope in experiment [6] was -3e-05 (inactive). For the same molecule, the call in experiment [8] was inactive.
Consider `O=C1C(=O)N(CCCn2ccnc2)C(c2ccccn2)/C1=C(/O)c1ccccc1` (stereo unspecified), for which the cell count in experiment [1] came out at 436. The inhibition is -12.2% (inactive) in [1], -259% (inactive) in experiment [2], 9.37% (inactive) in [4] and 0.678% (inactive) in experiment [9]. In addition, the nuclei count in experiment [2] was found to be 147%. The z-score in [3] (setting [10]) was -0.279; in experiment [3] (setting [11]), -1.33; in experiment [3] (setting [12]), 0.494. Also, the figures for the fluorescence slope in experiment [5] and in experiment [7] were -0.469 (inactive) and 0.00446 (inactive), respectively. Further, the NADPH fluorescence slope in [6] is -5.2e-05 (inactive). Besides, the outcome in experiment [8] was inactive.
